The list is not random: actives were taken first. Their share in the collection is about 3.7%.
KCNK9 inh: KCNK9 potassium channel inhibitors, primary screen, HEK293 cells, thallium flux. Potassium channel subfamily K member 9 (Homo sapiens), Q9NPC2. FluxOR thallium flux fluorescence; hits give low values. B-score at 10 µM. 310,000 compounds, 1.2% hits. AID 488922, 2010;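 active means ratio B-score over 3 SD below the library mean, with starting fluorescence within 5 SD of its mean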;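 further: negative B-score means less thallium flux so channel inhibition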
hERG rescue: hERG rescue from dofetilide block, primary screen, cell-based, CHO-hERG, FluxOR thallium flux, dofetilide IC70 | Voltage-gated inwardly rectifying potassium channel KCNH2 (Homo sapiens), Q12809 | dofetilide IC70 present | 310,000 compounds, 0.51% hits | AID 1511, 2009 | activation (rescue from dofetilide block), less the hit threshold, % at 10 µM;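 active means activation above the mean of controls blocked by dofetilide plus 5 SD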;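 further: thallium influx through hERG after potassium depolarization seen as dye fluorescence rise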
Kir21 inh: inhibitors of mouse Kir2.1 inward-rectifier potassium channel; Inward rectifier potassium channel 2 (Mus musculus), P35561; HEK293-Kir2.1, FluxOR thallium flux fluorescence; hits give low values; B-score at 10 µM; 310,000 compounds, 0.85% hits; AID 1672, 2009;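 active means fluorescence ratio B-score at or below minus 3 SD of library scores, with starting-brightness B-score within 2 SD, cut at about -4.2 in these data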;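 further: channel flux triggered by added potassium and thallium sulfate stimulus; B-score of peak minus minimum fluorescence over baseline after thallium stimulus; more negative B-score means stronger Kir2.1 block with less thallium influx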
KCNQ1 act: potentiators or activators of KCNQ1 channel, primary screen, cell-based, thallium flux, high-throughput; Potassium voltage-gated channel subfamily KQT member 1 (Homo sapiens), P51787; CHO-K1 KCNQ1, thallium flux FluxOR fluorescence; hits give high values; B-score at 10 µM; 310,000 compounds, 0.35% hits; AID 2648, 2010;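 active means fluorescence ratio B-score, a plate-corrected score, at least three library SD, with initial intensity B-score within 5 SD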
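Test system: CHO-K1 cells stably expressing KCNQ1 / Medium: assay buffer / Also added: depolarizing K+/Tl+ stimulus, K2SO4 and Tl2SO4 each 12.5 mM in 5x stock / Incubation: 90 min dye loading and 20 min compound exposure, both at room temperature / Signal: thallium influx via FluxOR fluorescence, kinetic imaging / Evaluation: B score of baseline-normalized fluorescence ratio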
KCNK3 inh: human KCNK3 channel inhibitors, primary screen, CHO cells, FluxOR thallium flux, B-score; 340,000 compounds, 0.84% hits; B-score at 10 µM; Potassium channel subfamily K member 3 (Homo sapiens), O14649; FluxOR fluorescence; hits give low values;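 active means B-score under library mean minus 4 SD, starting fluorescence ratio at most library mean plus 5 SD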;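 further: more negative B-score means stronger inhibition of thallium flux through KCNK3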
Target sequence (O14649 whole entry, looked up): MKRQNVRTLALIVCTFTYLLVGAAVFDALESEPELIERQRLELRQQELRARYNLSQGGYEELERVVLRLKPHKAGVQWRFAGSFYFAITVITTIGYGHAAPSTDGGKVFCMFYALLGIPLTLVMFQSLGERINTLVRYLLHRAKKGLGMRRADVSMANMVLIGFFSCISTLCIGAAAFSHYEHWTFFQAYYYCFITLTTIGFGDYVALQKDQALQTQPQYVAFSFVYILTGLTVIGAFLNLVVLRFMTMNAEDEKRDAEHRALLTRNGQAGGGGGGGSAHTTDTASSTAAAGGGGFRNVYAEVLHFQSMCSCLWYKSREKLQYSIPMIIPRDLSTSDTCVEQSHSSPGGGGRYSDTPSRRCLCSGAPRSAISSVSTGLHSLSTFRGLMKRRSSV
KCNQ1 block: inhibitors of human KCNQ1 channel, primary screen, cell-based, thallium flux, high-throughput. AID 2642, 2010. Potassium voltage-gated channel subfamily KQT member 1 (Homo sapiens), P51787. B-score at 10 µM. 310,000 compounds, 1.3% hits. CHO-K1 KCNQ1, FluxOR thallium flux fluorescence; hits give high values;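 active means compounds whose thallium flux B-score, printed positive for inhibition, exceeds three library SD while starting fluorescence stays within three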;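 further: channel opened by potassium depolarization with thallium stimulus after 20 min compound exposure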
An asterisk follows results filed as active; i = inactive; . = no result given.

SMILES	KCNK9 inh	hERG rescue	Kir21 inh	KCNQ1 act	KCNK3 inh	KCNQ1 block
COc1ccc(/C=C2\CN(Cc3ccccc3)C/C(=C\c3ccc(OC)cc3OC)C2=O)c(OC)c1	i	-22.1	-0.68	i	i	i
c1ccc(C(c2ccccc2)N2CCN(c3nc4ccccc4n4cnnc34)CC2)cc1	i	-7.5	1.52	i	.	6*
COC(=O)c1c(NC(=O)CCNCc2ccco2)sc2c1CCC2	i	-10.5	-8.09*	i	i	i
CCOC(=O)c1cc2c(=O)n3ccccc3nc2n(CCCOC)c1=NC(=O)c1ccncc1	i	-24.9	-1.65	15*	i	i
C=CCNC(=O)COC(=O)c1ccc(Cl)c(S(=O)(=O)N(Cc2ccccc2)c2ccccc2)c1	i	-7.3	0.29	i	i	6*
Cc1c(-c2cc(C(=O)O)on2)cnn1C	i	-8.2	0.56	i	i	i
COc1cc(-c2cc(C(=O)Nc3ccc(O)cc3)c3ccccc3n2)cc(OC)c1OC	i	-14.9	0.89	i	i	i
COc1ccccc1/C=C(/C(=O)OCC(=O)Nc1ccc(N(C)C)cc1)c1ccccc1	i	-10.5	0	i	i	i
O=[N+]([O-])c1ccc(/C([O-])=C(/C(=S)NCc2ccco2)[n+]2ccccc2)cc1	i	-8.4	0.02	8*	i	i
CC1C(=O)N2CCCc3cc(NS(=O)(=O)c4ccccc4)cc1c32 (stereo unspecified)	i	-7.8	-0.47	i	i	i
COc1cccc(CN(C)C(=S)Nc2ccc(C)c(C)c2)c1	i	4.7*	0.05	i	i	i
CC(CCc1ccccc1)NC(=O)COC(=O)c1ccc(NC(=O)CC#N)cc1 (stereo unspecified)	i	-9.1	1.34	i	i	i
CCc1ccc(C(=O)CN2CCSC2=N)cc1	i	-2.0	-4.49*	i	i	i
Cc1cccc(-n2ncc3c(N(C)Cc4ccccc4)ncnc32)c1	i	-9.1	-0.74	i	-11*	i
c1ccc(COc2cccc(CNCc3cccnc3)c2)cc1	i	-10.6	-0.48	i	i	i
CCOC(=O)C1(CCc2ccccc2)CCN(Cc2ccc(C(=O)OC)cc2)CC1	i	-15.2	1.47	i	i	i
O=C(c1ccco1)N1CCN(C(=O)c2ccc(COc3ccc4c(c3)CCC4)o2)CC1	-8.04*	-1.3	-1.05	i	i	i
O=C(CSc1nc2ccccc2nc1N1CCCCC1)N1CCN(c2ccccc2)CC1	i	-15.0	-2.24	i	i	6*
CCOc1ccc(C=NC23CN4CN(CN(C4)C2)C3)cc1	i	12.2*	-0.43	i	i	i
C/C(=N\Oc1cccc(F)n1)c1ccc(Cl)cc1Cl	i	-8.0	0.34	i	i	6*
CCc1cc(OCCCCNCc2ccccc2)ccc1Cl	i	-20.2	-11*	i	i	i
Cc1cc(Nc2ccc3c(c2)OCCO3)c2cc(Cl)ccc2n1	i	-19.2	-5.17*	i	i	i
O=C(/C=C/c1cccc(F)c1)NC1CCN(Cc2ccccc2)CC1	i	-11.0	-4.73*	i	i	i
COCCOc1ccc(C(F)(F)F)cc1NC(=O)c1ccc(C)cc1	i	-4.6	0.76	i	i	i
COc1ccc(C(CNC(=O)CNC(=O)c2cccc(C)c2)N2CCCCC2)cc1 (stereo unspecified)	.	.	.	.	i	.
C=CCNc1nc2ccccc2nc1NS(=O)(=O)c1ccc(F)cc1	i	-9.2	0	i	i	i
CCCn1c(N)c(C(=O)CSc2nc3ccccc3s2)c(=O)[nH]c1=O	i	5.4*	1.06	i	i	i
